Test results reported in PubChem BioAssay AID504414 (Broad Institute, 2011).
Out of some 330,000 compounds screened, about 55 (0.02%) were called active.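 How the source made its calls: active means highest replicate inhibition of at least 40%; inactive means the rest.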 The entries come from a sample that favours actives as a whole.

What follows are molecules tested against Golgi-associated PDZ and coiled-coil motif-containing protein (Homo sapiens) (UniProt Q9HD26) (assay: disruption of CAL PDZ-reporter peptide interaction – biochemical, fluorescence polarization, Cer-tagged CAL PDZ, HTS, primary screen (AID 504414;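 further: plate controls were DMSO neutral control wells for no effect and unlabeled competitor peptide control wells for full effect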)). Conditions: purified CAL PDZ, TMR-peptide fluorescence polarization, 1 h; at 20 µM; hits give high values.
Method in brief: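 Assay system – tagged CAL PDZ protein CerCALP, purified · Timing – 1 h at RT · Compound – single point, 20 µM · Measured by – fluorescence polarization from S- and P-plane intensities, G-factor corrected · Evaluation – inhibition from polarization loss · Probe or stimulus – TMR reporter peptide T*-PRC34 · Buffer or medium – pH 7.4 phosphate-saline buffer, reducing agent, detergent, IgG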

inhibition, inactive:
CN(C)S(=O)(=O)c1ccc(N/C=C(\[N+](=O)[O-])S(=O)(=O)c2ccccc2)cc1 0.264%
Cc1ccn2c(c1)nc(=O)c1cc(S(=O)(=O)N3CCC(C)CC3)ccc12 -0.295%
O=S(=O)(NC1CCCCC1N1CCC(O)CC1)c1ccc(Cl)cc1 (stereo not drawn) -0.646%
Cc1ccc(N(CC(=O)NC2CCCCC2)C(=O)CCCC(=O)Nc2ccccn2)c(C)c1 0.671%
CC(C)NC(=O)Nc1cccc2c1O[C@H](CN(C)S(=O)(=O)c1cccs1)[C@@H](C)CN([C@H](C)CO)C2=O -1.8%
CC(OC(=O)c1ccc(-n2cnnn2)cc1)C(=O)NCc1ccccc1 (stereo not drawn) -0.615%
CCCc1nc2scc(-c3ccc(C)cc3)c2c(=O)n1N -1.81%
O=C(CCl)NNc1cccc(Cl)n1 -0.466%
COc1ccccc1N1CCN(CC(=O)NCCc2ccc(S(N)(=O)=O)cc2)CC1 1.11%
CCCCCCCCNS(=O)(=O)CCNC1CCCCC1 -1.06%
O=C1CSc2ccc(S(=O)(=O)NCc3ccccc3)cc2N1 -0.383%
NS(=O)(=O)c1ccc(CCNC(=O)c2ccc(Cl)c(S(=O)(=O)N3CCCCCC3)c2)cc1 -0.205%
O=C(NCc1ccc2c(c1)OCO2)c1cc([N+](=O)[O-])ccc1N1CCOCC1 -1.53%
O=C1CS(=O)CN1c1ccc(Oc2ccccc2)cc1 (stereo not drawn) -2.68%
O=C(O)c1ccc(-n2nc(-c3ccccc3)c3ccccc3c2=O)cc1 -0.73%
C=CC(COCc1ccccc1)N(Cc1ccccc1)S(=O)(=O)c1ccccc1Br (stereo not drawn) 0.0215%
CCOc1ccc(N(CC(=O)Nc2cccc(OC)c2)S(C)(=O)=O)cc1 0.31%
COc1ccccc1C(=O)COC(=O)CNS(=O)(=O)c1ccc(NC(C)=O)cc1 -3.17%
CCCCn1c(N)c(N(CCOC)C(=O)c2oc3ccc(OC)cc3c2C)c(=O)[nH]c1=O -1.98%
CCCOP(=O)(c1ccc(N(C)C)cc1)C(O)c1cc(OC)c(OC)c(OC)c1 (stereo not drawn) -2.28%
CCOC(=O)c1nc(-c2ccc3c(c2)OCO3)[nH]c1C -0.475%
CN1CCN(CC(O)COCc2ccc3c(c2)OCO3)CC1 (stereo not drawn) 0.909%
CC(C)NC(=O)COCc1cc(-c2ccc3c(c2)OCO3)on1 0.0991%
